≈ marks a conversion by molar mass, not a printed value.
Legend:
[1] = tested on: Staphylococcus aureus; assay: Antibacterial activity against Staphylococcus aureus at 25 ug/ml after 24 hrs by agar disk diffusion assay; type: functional; conditions: read-out: DIZ
Procedure, shortened: (§1)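 Agar well diffusion on nutrient agar against Gram-positive clinical isolates (PSG Hospital, Coimbatore). Compounds in DMSO tested at 0 (control), 25, 50, 75, 100; DMSO as solvent and negative control; ciprofloxacin ([…]) as positive control. Plates incubated 37 ± 2 °C, 24 h; zone of inhibition diameter read in mm.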

[2] = tested on: Enterococcus faecalis; assay: Antibacterial activity against Enterococcus faecalis at 25 ug/ml after 24 hrs by agar disk diffusion assay; type: functional; conditions: read-out: DIZ; procedure, shortened: as §1
[3] = tested on: Escherichia coli; assay: Antibacterial activity against Escherichia coli at 25 ug/ml after 24 hrs by agar disk diffusion assay; type: functional; conditions: read-out: DIZ
Procedure, shortened: (§2)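 Gram-negative clinical isolates (PSG Hospital, Coimbatore) tested by agar well diffusion on nutrient agar. Compounds dissolved in DMSO at 0 (control), 25, 50, 75, 100; DMSO was the negative control and ciprofloxacin ([…]) the positive control. Incubation 37 ± 2 °C for 24 h, then inhibition zone diameter measured in mm.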

[4] = tested on: Klebsiella pneumoniae; assay: Antibacterial activity against Klebsiella pneumoniae at 25 ug/ml after 24 hrs by agar disk diffusion assay; type: functional; conditions: read-out: DIZ; procedure, shortened: as §2
[5] = tested on: Aspergillus niger; assay: Antifungal activity against Aspergillus niger at 25 ug/ml after 48 hrs by agar disk diffusion assay; type: functional; conditions: read-out: DIZ
Procedure, shortened: (§3)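 Fungal isolates (PSG Hospital, Coimbatore) grown on Sabouraud dextrose agar; agar well diffusion with compounds in DMSO at 0 (control), 25, 50, 75, 100. DMSO negative control, fluconazole ([…]) positive control. Plates held 28 ± 2 °C for 48 h; zone of inhibition diameter recorded in mm.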

[6] = tested on: Candida albicans; assay: Antifungal activity against Candida albicans at 25 ug/ml after 48 hrs by agar disk diffusion assay; type: functional; conditions: read-out: DIZ; procedure, shortened: as §3
[7] = tested on: Staphylococcus aureus; assay: Antibacterial activity against Staphylococcus aureus after 24 hrs by agar disk diffusion assay; type: functional; procedure, shortened: as §1
[8] = tested on: Enterococcus faecalis; assay: Antibacterial activity against Enterococcus faecalis after 24 hrs by agar disk diffusion assay; type: functional; procedure, shortened: as §1
[9] = tested on: Escherichia coli; assay: Antibacterial activity against Escherichia coli after 24 hrs by agar disk diffusion assay; type: functional; procedure, shortened: as §2
[10] = tested on: Klebsiella pneumoniae; assay: Antibacterial activity against Klebsiella pneumoniae after 24 hrs by agar disk diffusion assay; type: functional; procedure, shortened: as §2
[11] = tested on: Aspergillus niger; assay: Antifungal activity against Aspergillus niger after 48 hrs by agar disk diffusion assay; type: functional; procedure, shortened: as §3
[12] = tested on: Candida albicans; assay: Antifungal activity against Candida albicans after 48 hrs by agar disk diffusion assay; type: functional; procedure, shortened: as §3
[13] = tested on: Radical scavenging activity; assay: Antioxidant activity assessed as DPPH radical scavenging activity after 30 mins by micro plate reader; type: functional
Procedure, shortened: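 DPPH assay: various compound concentrations brought to volume with ethanol, mixed with 0.1 mM ethanolic DPPH alongside vitamin C standard; shaken 30 min at 24 °C, absorbance read at 517 nm; concentration giving 50% decrease determined.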

[14] = tested on: A549; assay: Cytotoxicity against human A549 cells up to 50 ug/ml after 48 hrs by SRB assay; type: functional, cell-based
Procedure, shortened: (§4)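 Cells in RPMI-1640 with 10% heat-inactivated FBS, 1 mM NaHCO3, 2 mM L-glutamine, 37 °C, 5% CO2; seeded (B16F10 5 × 10⁴ cells/mL, others 1 × 10⁵ cells/mL), 24 h, then compounds in DMSO at 1.56–50 for 48 h, triplicate wells. TCA fixation, SRB staining 30 min, tris extraction, OD 520 nm; IC50 by linear regression, mean ± SD of three independent experiments; cisplatin positive control.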

[15] = tested on: B16-F10; assay: Cytotoxicity against mouse B16F10 cells up to 50 ug/ml after 48 hrs by SRB assay; type: functional, cell-based; procedure, shortened: as §4
[16] = tested on: HCT-15; assay: Cytotoxicity against human HCT15 cells up to 50 ug/ml after 48 hrs by SRB assay; type: functional, cell-based; procedure, shortened: as §4
[17] = Cytotoxicity against human SK-MEL-12 cells up to 50 ug/ml after 48 hrs by SRB assay; type: functional, cell-based; procedure, shortened: as §4
[18] = tested on: SK-OV-3; assay: Cytotoxicity against human SKOV3 cells up to 50 ug/ml after 48 hrs by SRB assay; type: functional, cell-based; procedure, shortened: as §4
[19] = tested on: A549; assay: Cytotoxicity against human A549 cells after 48 hrs by SRB assay; type: functional, cell-based; conditions: A549, 48 h; procedure, shortened: as §4
[20] = tested on: B16-F10; assay: Cytotoxicity against mouse B16F10 cells after 48 hrs by SRB assay; type: functional, cell-based; conditions: B16-F10, 48 h; procedure, shortened: as §4
[21] = Cytotoxicity against human SK-MEL-12 cells after 48 hrs by SRB assay; type: functional, cell-based; procedure, shortened: as §4
[22] = tested on: SK-OV-3; assay: Cytotoxicity against human SKOV3 cells after 48 hrs by SRB assay; type: functional, cell-based; conditions: SK-OV-3, 48 h; procedure, shortened: as §4
[23] = tested on: HCT-15; assay: Cytotoxicity against human HCT15 cells after 48 hrs by SRB assay; type: functional, cell-based; conditions: HCT-15, 48 h; procedure, shortened: as §4
[24] = tested on: B16-F10; assay: Ratio of cisplatin IC50 to compound IC50 for mouse B16F10; type: functional
[25] = tested on: A549; assay: Ratio of cisplatin IC50 to compound IC50 for human A549 cells; type: functional
[26] = tested on: HCT-15; assay: Ratio of cisplatin IC50 to compound IC50 for human HCT15 cells; type: functional
[27] = organism: Homo sapiens; assay: Ratio of cisplatin IC50 to compound IC50 for human SK-MEL-12; type: functional
[28] = tested on: Staphylococcus aureus; assay: Antibacterial activity against Staphylococcus aureus at 50 ug/ml after 24 hrs by agar disk diffusion assay; type: functional; conditions: read-out: DIZ; procedure, shortened: as §1
[29] = tested on: Enterococcus faecalis; assay: Antibacterial activity against Enterococcus faecalis at 50 ug/ml after 24 hrs by agar disk diffusion assay; type: functional; conditions: read-out: DIZ; procedure, shortened: as §1
[30] = tested on: Escherichia coli; assay: Antibacterial activity against Escherichia coli at 50 ug/ml after 24 hrs by agar disk diffusion assay; type: functional; conditions: read-out: DIZ; procedure, shortened: as §2
[31] = tested on: Klebsiella pneumoniae; assay: Antibacterial activity against Klebsiella pneumoniae at 50 ug/ml after 24 hrs by agar disk diffusion assay; type: functional; conditions: read-out: DIZ; procedure, shortened: as §2
[32] = tested on: Aspergillus niger; assay: Antifungal activity against Aspergillus niger at 50 ug/ml after 48 hrs by agar disk diffusion assay; type: functional; conditions: read-out: DIZ; procedure, shortened: as §3
[33] = tested on: Candida albicans; assay: Antifungal activity against Candida albicans at 50 ug/ml after 48 hrs by agar disk diffusion assay; type: functional; conditions: read-out: DIZ; procedure, shortened: as §3

SMILES | MIC [7] [µg/mL] | MIC [8] [µg/mL] | MIC [9] [µg/mL] | MIC [10] [µg/mL] | MIC [11] [µg/mL] | MIC [12] [µg/mL] | IC50 [13] [µg/mL] | zone of inhibition at 25 µg/mL [1] [mm] | zone of inhibition at 25 µg/mL [2] [mm] | zone of inhibition at 25 µg/mL [3] [mm] | zone of inhibition at 25 µg/mL [4] [mm] | zone of inhibition at 25 µg/mL [5] [mm] | zone of inhibition at 25 µg/mL [6] [mm] | IC50 [16] | IC50 [17] | IC50 [18] | IC50 [19] [µg/mL] | IC50 [20] [µg/mL] | IC50 [21] [µg/mL] | IC50 [23] [µg/mL] | further results
Cc1ccc2[nH]c3c(c2c1)CCc1c-3nc(N)c(C#N)c1-c1cccs1 | 25 (≈ 70.1 µM) | 25 (≈ 70.1 µM) | 25 (≈ 70.1 µM) | 25 (≈ 70.1 µM) | 75 (≈ 210 µM) | 75 (≈ 210 µM) | 227.37 (≈ 638 µM) | 26 | 29 | 27 | 28 | 15 | 17 | – | – | – | 4.04 (≈ 11.3 µM) | 2.85 (≈ 8 µM) | 4.61 (≈ 12.9 µM) | 3.45 (≈ 9.68 µM) | IC50 [22]: 10 µg/mL (≈ 28.1 µM); Ratio IC50 [25]: 1.39; Ratio IC50 [26]: 2.31; Ratio IC50 [27]: 2.25; Ratio IC50 [24]: 1.94
CCOC(=O)c1c(N)nc2c(c1-c1ccc(N(C)C)cc1)CCc1c-2[nH]c2ccc(C)cc12 | 50 (≈ 113 µM) | 50 (≈ 113 µM) | 50 (≈ 113 µM) | 50 (≈ 113 µM) | > 100 | > 100 | – | – | – | – | – | – | – | Not Active | Not Active | Not Active | – | – | – | – | zone of inhibition at 50 µg/mL [28]: 21 mm; zone of inhibition at 50 µg/mL [29]: 18 mm; zone of inhibition at 50 µg/mL [30]: 19 mm; zone of inhibition at 50 µg/mL [31]: 22 mm; zone of inhibition at 50 µg/mL [32]: 7 mm; zone of inhibition at 50 µg/mL [33]: 5 mm; IC50 [14]: Not Active; IC50 [15]: Not Active

The remaining molecules from weak to strong by MIC [7], led by results:

MIC [7] [µg/mL] | MIC [8] [µg/mL] | MIC [9] [µg/mL] | MIC [10] [µg/mL] | MIC [11] [µg/mL] | MIC [12] [µg/mL] | IC50 [13] [µg/mL] | SMILES | zone of inhibition at 25 µg/mL [1] [mm] | zone of inhibition at 25 µg/mL [2] [mm] | zone of inhibition at 25 µg/mL [3] [mm] | zone of inhibition at 25 µg/mL [4] [mm] | zone of inhibition at 25 µg/mL [5] [mm] | zone of inhibition at 25 µg/mL [6] [mm] | IC50 [16] | IC50 [17] | IC50 [18] | IC50 [19] [µg/mL] | IC50 [20] [µg/mL] | IC50 [21] [µg/mL] | IC50 [23] [µg/mL] | further results
25 (≈ 52.5 µM) | 25 (≈ 52.5 µM) | 25 (≈ 52.5 µM) | 25 (≈ 52.5 µM) | > 100 | > 100 | 214.77 (≈ 451 µM) | CCOC(=O)c1c(N)nc2c(c1-c1ccc(Br)cc1)CCc1c-2[nH]c2ccc(C)cc12 | 23 | 22 | 21 | 25 | 5 | 7 | Not Active | Not Active | Not Active | – | – | – | – | IC50 [14]: Not Active; IC50 [15]: Not Active
25 (≈ 51.8 µM) | 25 (≈ 51.8 µM) | 25 (≈ 51.8 µM) | 25 (≈ 51.8 µM) | > 100 | > 100 | 330.25 (≈ 684 µM) | CCOC(=O)c1c(N)nc2c(c1-c1cc3ccccc3nc1Cl)CCc1c-2[nH]c2ccc(C)cc12 | 25 | 24 | 23 | 26 | 7 | 11 | Not Active | – | – | 17.6 (≈ 36.5 µM) | 20.5 (≈ 42.4 µM) | 27.7 (≈ 57.3 µM) | – | IC50 [22]: 18.6 µg/mL (≈ 38.5 µM)
25 (≈ 58.2 µM) | 25 (≈ 58.2 µM) | 25 (≈ 58.2 µM) | 25 (≈ 58.2 µM) | > 100 | > 100 | 140.21 (≈ 327 µM) | Cc1ccc2[nH]c3c(c2c1)CCc1c-3nc(N)c(C#N)c1-c1ccc(Br)cc1 | 24 | 23 | 22 | 25 | 6 | 7 | – | Not Active | Not Active | 35 (≈ 81.5 µM) | 2.84 (≈ 6.62 µM) | – | 11 (≈ 25.7 µM) | Ratio IC50 [24]: 2
25 (≈ 62 µM) | 25 (≈ 62 µM) | 25 (≈ 62 µM) | 25 (≈ 62 µM) | 75 (≈ 186 µM) | 75 (≈ 186 µM) | 244.85 (≈ 607 µM) | CCOC(=O)c1c(N)nc2c(c1-c1cccs1)CCc1c-2[nH]c2ccc(C)cc12 | 27 | 28 | 26 | 29 | 17 | 18 | – | – | Not Active | 23.4 (≈ 58 µM) | 19.4 (≈ 48 µM) | 48.2 (≈ 119 µM) | 22.5 (≈ 55.8 µM) | –

Reference: ChEMBL document CHEMBL1909519, “L-Proline anchored multicomponent synthesis of novel pyrido[2,3-a]carbazoles; investigation of in vitro antimicrobial, antioxidant, cytotoxicity and structure activity relationship studies” (Eur J Med Chem, 2011)
